The list is not random: actives were taken first. Their share in the collection is about 2.9%.
hiPSC survival = enhancers of single-cell hiPSC survival, primary screen, ATPlite luminescence | 100% = ROCK inhibitor wells, 0% = DMSO | survival enhancement, % at 20 µM | 360,000 tested, 0.044% active | AID 602274, 2012; in the data active = survival enhancement above about 18%;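 also: cells exposed to compounds for 16 hours before the ATP read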
Rev-erbA mod = modulators of Rev-erb alpha DNA binding, primary screen, biochemical, FITC-DNA, fluorescence polarization, uHTS; Rev-erbα–FITC-DNA binding, 90 min; activity, % at 10 µM; 370,000 tested, 0.79% active;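 active = activity above about 14%, limit read from the data; passing the limit was not always enough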;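 also: 0% = DMSO wells with 35 nM protein and 100% = DMSO wells with 750 nM protein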
Target sequence (P20393 whole entry, looked up): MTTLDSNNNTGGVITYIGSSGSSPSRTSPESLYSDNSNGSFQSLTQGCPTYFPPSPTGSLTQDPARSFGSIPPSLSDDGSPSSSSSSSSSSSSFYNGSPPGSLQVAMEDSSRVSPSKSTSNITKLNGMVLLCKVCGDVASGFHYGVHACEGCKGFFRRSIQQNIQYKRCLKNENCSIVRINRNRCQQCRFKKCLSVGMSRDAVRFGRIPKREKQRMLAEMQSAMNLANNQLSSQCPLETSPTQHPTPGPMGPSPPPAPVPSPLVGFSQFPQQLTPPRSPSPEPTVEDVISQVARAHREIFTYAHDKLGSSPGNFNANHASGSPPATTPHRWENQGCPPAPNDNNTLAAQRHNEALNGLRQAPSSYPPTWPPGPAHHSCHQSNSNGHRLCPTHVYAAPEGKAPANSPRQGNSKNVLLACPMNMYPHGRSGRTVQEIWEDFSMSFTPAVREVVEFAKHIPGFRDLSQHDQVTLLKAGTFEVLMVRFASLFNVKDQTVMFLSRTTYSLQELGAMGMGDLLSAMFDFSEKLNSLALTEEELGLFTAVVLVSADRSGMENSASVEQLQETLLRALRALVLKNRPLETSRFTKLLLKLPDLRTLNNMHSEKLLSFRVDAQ
T cruzi inh = inhibitors of intracellular T. cruzi growth, primary screen, luminescence, NIH3T3 host cells | 300,000 tested, 1.4% active | inhibition, % (no concentration beside the values) | T. cruzi beta-gal in NIH3T3, 90 h | AID 1885, 2009;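 active = mean inhibition across valid replicates above about 55%, limit read from the data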;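 also: signal also drops with host cell toxicity which is not excluded here; 0% = plate median of DMSO wells and 100% = zero luminescence signal; higher percent means less beta-gal luminescence so fewer parasites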
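Material: NIH/3T3 host cells with β-galactosidase reporter T. cruzi; Input: 5,000 host fibroblasts per well; Medium: DMEM, 2% fetal bovine serum; Compound: 50 nL DMSO compound solution per well; Schedule: 3 h host attachment, then at least 90 h co-culture; Detection: luminescent β-galactosidase signal after 60 min lysis.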
MIN6 prolif = inducers of MIN6 beta-cell proliferation, primary screen, ATP luminescence, uHTS; proliferation, % at 10 µM; MIN6 cells proliferation, ATPlite luminescence, 48 h; cells starved in 0.2% serum; 100% = growth in 10% serum; AID 2380, 2010; 330,000 tested, 0.29% active;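 active = compounds whose signal lies at least 3.5 SD above the mean of all wells on their plate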;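 also: 0% = DMSO-treated cells in low-serum medium and 100% = 10% serum control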
PG9 binder = binders of HIV-1 gp120 antibody PG9, primary screen, biochemical, TR-FRET | AID 624416, 2012 | 360,000 tested, 0.43% active | inhibition, % at 6.7 µM | HIV-1 gp120 / PG9 antibody interaction | TR-FRET gp120-PG9 antibody binding; in the data active = inhibition above about 8.5%
TAG inh = inhibitors of triacylglycerol accumulation, primary screen, cell-based, uHTS, fluorescence, H9c2; H9c2 cells, Nile Red lipid (TAG) fluorescence; cells loaded with 200 µM oleic acid; inhibition, % at 12.5 µM; 230,000 tested, 0.66% active; AID 651582, 2012;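 active = pattern-corrected inhibition of lipid staining of at least 50% with the nuclear-stain viability signal not falling by more than 50%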;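 also: 0% = DMSO wells and 100% = triacsin C control wells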
H9c2 TAG conf = triacylglycerol accumulation inhibitors, retest, confirmation, cell-based, single concentration, Nile Red fluorescence, H9c2; shares compounds with TAG inh; H9c2 lipid accumulation; cells loaded with 200 µM oleic acid; inhibition, % at 12.5 µM; 990 tested, 71% active;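 active = mean inhibition across replicates of 40% or more; inactive = mean inhibition below 40%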;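 also: plate controls were DMSO only wells for no effect and Triacsin C treated wells for full effect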
Active calls of the source: *; x = not tested or not shown.

SMILES	hiPSC survival	Rev-erbA mod	T cruzi inh	MIN6 prolif	PG9 binder	TAG inh	H9c2 TAG conf
C(=N\Nc1nc2ccccc2[nH]1)/C1CCCCC1	-0.4	-3.6	17.4	-4.8	-0.2	74.1*	10.1
CC1(C)Cc2c(sc(NC(=O)COc3ccc(Cl)cc3Cl)c2C(N)=O)C(C)(C)N1	-0.5	11.9	17.9	-7.2	1.0	25.0	x
CCN=C1SC(CC(=O)NC(N)=O)C(=O)N1CC (stereo unspecified)	0.0	-2.5	-4.1	-1.4	0.2	-8.3	x
COCCCNC(=O)C(=O)Nc1ccc2c(c1)N(S(=O)(=O)c1cccs1)CCC2	-0.6	-6.0	13.9	-3.1	-2.1	54.1*	60.9*
CCC[C@@H](CN[C@@H](CNC)C(C)C)NCCCCc1ccccc1	-6.0	0.2	-24.1	-8.8	-1.7	33.3	x
COc1ccc(-c2sc3ccc(N4CCOCC4)cc3c2C#CC(C)(C)O)cc1	1.5	4.1	x	-5.4	-1.2	63.7*	52.9*
CC1CCN(c2cc(N3CCC(C)CC3)c([N+](=O)[O-])cc2/C=C(\C#N)c2nn(-c3ccccc3)c(N)c2C#N)CC1	-2.8	-2.3	1.8	-3.2	0.3	52.4*	49.4*
COc1cccc(/C=N/NC(=O)CSc2cccc3cccnc23)c1	0.1	2.4	7.8	-2.0	-0.7	61.0*	55.7*
O=C(Nc1ccc(Cl)cc1)Nc1ccc(Cl)c(Cl)c1	x	0.3	x	-6.8	1.1	x	x
NC(=O)C1(Nc2ccc(Br)cc2)CCCC1	-0.5	-2.6	x	x	-0.2	-15.3	x
COC(=O)c1ccc(/C=C/c2c(-c3ccsc3)oc3ccc(N4CCOCC4)cc23)cc1	-2.3	2.9	21.7	-8.0	6.5	59.8*	54.3*
COc1ccc(NC(=O)C2(C)Cc3c(-c4ccc5c(c4)OCO5)ccnc3O2)cn1 (stereo unspecified)	-1.8	3.0	x	x	-1.2	51.9*	53.0*
O=C(Nc1ccc(-c2csc(Nc3cccc(C(F)(F)F)c3)n2)cc1)c1ccccc1	4.4	6.4	78.6*	-6.8	-3.5	51.3*	62.9*
COc1ccc(C)c2sc(=NC(=O)c3ccc(C(C)=O)cc3)n(C)c12	-0.3	5.0	17.9	-1.6	1.2	9.2	x
O=C1NC(Cc2ccc(O)cc2)c2nc3ccc(Cl)cc3c(=O)n2-c2cc3ccccc3cc21 (stereo unspecified)	-2.0	2.3	x	x	0.2	63.9*	60.1*
O=C(Nc1ccc(-c2csc(Nc3cccc(C(F)(F)F)c3)n2)cc1)c1cc([N+](=O)[O-])cc(C(F)(F)F)c1	-1.5	1.0	-12.8	-8.7	-3.4	71.5*	68.5*
CN(C)CCCN(C(=O)c1ccc([N+](=O)[O-])s1)c1nc2cc3c(cc2s1)OCCO3	-0.4	0.6	33.3	-5.2	-5.0	33.9	x
CCC1SC2=NC(C)=C(C(=O)OCC(C)C)C(/C=C/c3ccccc3OC)N2C1=O (stereo unspecified)	2.1	0.8	25.2	-4.7	-2.5	71.9*	20.9
COCCNc1ccc(-c2nn(C)c(=O)c3ccccc23)cc1[N+](=O)[O-]	-0.4	6.2	-4.5	-1.4	0.8	-7.3	x
COC(=O)[C@@H]1CC[C@H](C)[C@@H](c2ccc(C)cc2)N1C(=O)c1ccc(/C=N/OC[C@@H](O)[C@H]2O[C@@H]3OC(C)(C)O[C@@H]3[C@H]2O)cc1	x	x	27.8	2.5	x	x	x

Screening results: PubChem BioAssay, several laboratories
